Results from PMC6287576 (International Journal for Parasitology: Drugs and Drug …, 2018).
Values after ≈ are worked out from the molar mass of the structure shown. Counter-ions that a name gives are not always drawn.

How the values were obtained:
[1] = system: recombinant A. suum N-AChR; conditions: ref Zheng et al., 2017; cited from earlier work
[2] = molecular target: T1, P. equorum N-AChR (ACR-16) (Parascaris equorum, UniProt A0A3S9VMQ8); test: Two-electrode voltage-clamp, Peq-N-AChR in Xenopus oocytes; type: cell-based; conditions: for Hill slope: Peq N-AChR; for current elicited by perfusion: Peq-N-AChR, 100 μM
T1 sequence (A0A3S9VMQ8 25-504): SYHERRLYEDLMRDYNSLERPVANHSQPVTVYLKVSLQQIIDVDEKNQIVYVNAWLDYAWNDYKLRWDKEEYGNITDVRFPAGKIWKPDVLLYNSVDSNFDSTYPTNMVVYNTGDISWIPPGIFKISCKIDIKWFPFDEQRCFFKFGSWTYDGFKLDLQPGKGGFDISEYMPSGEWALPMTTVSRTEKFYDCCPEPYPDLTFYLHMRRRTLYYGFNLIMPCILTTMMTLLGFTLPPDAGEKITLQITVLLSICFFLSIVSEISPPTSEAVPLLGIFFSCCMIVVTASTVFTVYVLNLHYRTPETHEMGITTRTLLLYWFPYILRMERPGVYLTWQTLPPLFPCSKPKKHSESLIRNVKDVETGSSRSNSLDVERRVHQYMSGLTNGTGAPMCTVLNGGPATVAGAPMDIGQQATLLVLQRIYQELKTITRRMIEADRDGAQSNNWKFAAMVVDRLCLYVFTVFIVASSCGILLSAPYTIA

[3] = molecular target: T2, C. elegans N-AChR (ACR-16) (Caenorhabditis elegans, UniProt P48180); test: Two-electrode voltage-clamp, Cel-N-AChR in Xenopus oocytes; type: cell-based; conditions: for Hill slope: Cel N-AChR
T2 sequence (P48180 20-498): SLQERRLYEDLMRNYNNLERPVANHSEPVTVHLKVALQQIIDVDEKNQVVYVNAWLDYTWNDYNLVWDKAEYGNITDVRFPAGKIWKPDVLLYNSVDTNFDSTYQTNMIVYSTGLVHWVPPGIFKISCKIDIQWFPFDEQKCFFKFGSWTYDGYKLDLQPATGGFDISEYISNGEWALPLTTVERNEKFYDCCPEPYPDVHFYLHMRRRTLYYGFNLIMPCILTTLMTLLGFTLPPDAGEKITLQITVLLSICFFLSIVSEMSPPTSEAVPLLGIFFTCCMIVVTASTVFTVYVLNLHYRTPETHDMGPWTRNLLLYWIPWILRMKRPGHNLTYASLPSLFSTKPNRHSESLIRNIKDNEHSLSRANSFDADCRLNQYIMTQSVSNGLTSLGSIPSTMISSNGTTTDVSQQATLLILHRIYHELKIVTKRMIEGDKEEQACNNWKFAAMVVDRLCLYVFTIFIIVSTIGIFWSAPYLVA

[4] = system: C. elegans lev-8 (ok1519) mutant lacking L-AChR; test: C. elegans paralysis assay, lev-8 mutant; set-up: species or system Caenorhabditis elegans; conditions: agar plate containing 31 mM drug, 15-60 min
[5] = system: C. elegans acr-16 (ok789) mutant lacking N-AChR; test: C. elegans paralysis assay, acr-16 mutant; set-up: species or system Caenorhabditis elegans; conditions: agar plate containing 31 mM drug, 15-60 min
[6] = system: H. contortus L-AChR-2; test: Two-electrode voltage-clamp, Hco-L-AChR-2 in Xenopus oocytes; type: cell-based, Haemonchus contortus; conditions: 100 μM
[7] = system: H. contortus L3 larvae, Lev/Pyr/Ivm multi-resistant Kokstad isolate; test: Automated larval migration assay; set-up: species or system Haemonchus contortus; conditions: for IC50: Haemonchus contortus, read-out: IC50 (L3 migration, ALMA); for resistance factor between Kok and Wey: based on respective ALMA IC50 values
[8] = system: C. elegans Bristol N2 (wild type); test: C. elegans paralysis assay, N2; set-up: species or system Caenorhabditis elegans; conditions: agar plate containing 31 mM drug, 15-60 min
[9] = system: H. contortus L-AChR-1; test: Two-electrode voltage-clamp, Hco-L-AChR-1 in Xenopus oocytes; type: cell-based, Haemonchus contortus; conditions: 100 μM
[10] = system: C. elegans L-AChR; test: Two-electrode voltage-clamp, Cel-L-AChR in Xenopus oocytes; type: cell-based, Caenorhabditis elegans; conditions: 100 μM
[11] = system: H. contortus L3 larvae, anthelmintic-susceptible Weybridge isolate; test: Automated larval migration assay; conditions: Haemonchus contortus, read-out: IC50 (L3 migration, ALMA)
[12] = system: C. elegans L-AChR; conditions: recombinant C. elegans L-AChR in Xenopus oocytes; ref Boulin et al., 2008; cited from earlier work
[13] = system: H. contortus Kokstad isolate (eggs); test: Egg hatch assay, Kokstad isolate; set-up: species or system Haemonchus contortus; conditions: triplicate
In short: (§1)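 Benzimidazole test compound applied to eggs of each sheep-passaged isolate to establish benzimidazole susceptibility or resistance status. Method followed a published egg hatch protocol. ED50 reported in μg/ml, from triplicate tests.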

[14] = system: H. contortus Weybridge isolate (eggs); test: Egg hatch assay, Weybridge isolate; set-up: species or system Haemonchus contortus; conditions: triplicate
In short: as §1

Compound | Hill slope [2] | current elicited by perfusion [2] | EC50 [3] | Hill slope [3] | current elicited by perfusion ([3]; Cel-N-AChR, 100 μM) | effect on motility (paralysis) [4] | effect on motility (paralysis) [5] | response of oocytes [6] | IC50 [7] | effect on motility (paralysis) [8] | response of oocytes [9] | response of oocytes [10] | IC50 [11] | resistance factor between Kok and Wey [7] | also measured
C#Cc1cncc([C@@H]2CCCCN2)c1 [(S)-5-ethynyl-anabasine] |  |  |  |  |  |  |  |  |  |  |  |  |  |  | agonist potency [1]: higher agonist potency than other nicotine alkaloids
CC(=O)OCC[N+](C)(C)C [Acetylcholine, Acetylcholine chloride] | 2.0 ± 0.2 | robust currents in the μA range | 22 ± 1.2 µM | 2.1 ± 0.4 | robust currents in the μA range |  |  |  |  |  |  |  |  |  | 
c1cncc([C@@H]2CCCCN2)c1 [Anabasine, anabasine] | 1.8 ± 0.2 | very similar currents as for Nic | 27.5 ± 0.9 µM | 2.4 ± 0.4 | very similar currents as for Nic | affected | significantly less sensitive | very small currents on few oocytes | 141 ± 6.9 µM | affected | failed to induce significant response | failed to induce significant response | 179 ± 7.9 µM |  | EC50 [2]: 1.7 ± 0.1 µM
c1ccc([C@H]2CN3CCSC3=N2)cc1 [Levamisole, (−)-tetramisole hydrochloride] |  |  |  |  |  |  |  |  | 14 ± 0.35 µM |  |  |  | 1.14 ± 0.03 µM | 12.3 | sensitivity of recombinant receptor [12]: sensitive
CN1CCC[C@H]1c1cccnc1 [Nicotine, (−)-nicotine hydrogen tartrate] | 1.7 ± 0.2 |  | 15.1 ± 1.3 µM | 2.2 ± 0.2 |  | affected | significantly less sensitive | responded robustly | 1170 ± 67.7 µM | affected | failed to induce significant response | failed to induce significant response | 611 ± 55.1 µM |  | EC50 [2]: 2.9 ± 0.5 µM; Emax at 100 µM ([2]; read-out: % of ACh response): 96.6 ± 9.2%; % of ACh response ([3]; Cel-N-AChR, 100 μM): 79.5 ± 7.5%; sensitivity of recombinant receptor [12]: insensitive
CN1CCCN=C1/C=C/c1cccs1 [Pyrantel, pyrantel citrate] |  |  |  |  |  |  |  |  | 18.5 ± 1.32 µM |  |  |  | 0.77 ± 0.01 µM | 23.9 | 
c1ccc2[nH]c(-c3cscn3)nc2c1 [TBZ, thiabendazole] |  |  |  |  |  |  |  |  |  |  |  |  |  |  | ED50 (egg hatch assay) [13]: 0.437 ± 0.205 µg/mL (≈ 2.17 µM); ED50 (egg hatch assay) [14]: 0.024 ± 0.001 µg/mL (≈ 0.119 µM)
(±)-nornicotine | 1.9 ± 0.3 | very similar currents as for Nic |  | 2.7 ± 0.4 | very similar currents as for Nic | affected | significantly less sensitive | very small currents on few oocytes |  | affected | failed to induce significant response | failed to induce significant response |  |  | 
ivermectin |  |  |  |  |  |  |  |  |  |  |  |  |  | 15.1 | 
